In the library only some 2.4% were active in any assay of this set; here they are far more common.
PfGluPho inh – PfG6PD (Plasmodium falciparum) enzyme inhibition. PfGluPho enzyme, NADPH resazurin-diaphorase fluorescence. inhibition, % at 20 µM. hit rate 0.78% among 350,000. AID 504690;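 active means inhibition reaching at least a set limit at 20 µM in the primary screen, cut at about 59% in these data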;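 further: 0% = DMSO wells with substrate and 100% = DMSO wells lacking glucose-6-phosphate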
APOBEC3G inh – APOBEC3G (human) deaminase inhibition; Q9HC16; recombinant A3G, ssDNA deamination FAM/TAMRA fluorescence; inhibition, % at 20 µM; hit rate 0.28% among 330,000;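 active means inhibition of at least 40% at 20 µM, with no more than 30% in the related APOBEC3A deaminase screen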;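 further: plate controls were DMSO wells with A3G for no effect and wells lacking A3G enzyme for full effect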
Target sequence (Q9HC16 whole entry, looked up): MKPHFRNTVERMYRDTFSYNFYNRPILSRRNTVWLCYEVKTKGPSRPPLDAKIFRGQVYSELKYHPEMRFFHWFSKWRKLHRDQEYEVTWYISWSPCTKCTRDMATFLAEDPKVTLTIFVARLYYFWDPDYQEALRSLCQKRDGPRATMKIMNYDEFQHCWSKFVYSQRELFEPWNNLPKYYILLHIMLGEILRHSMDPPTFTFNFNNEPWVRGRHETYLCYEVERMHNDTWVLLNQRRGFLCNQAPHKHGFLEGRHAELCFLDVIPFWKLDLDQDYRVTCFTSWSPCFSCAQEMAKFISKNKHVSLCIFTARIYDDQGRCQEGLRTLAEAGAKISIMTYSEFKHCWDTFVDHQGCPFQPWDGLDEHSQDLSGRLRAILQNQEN
M18AAP inhibitor – PfM18AAP enzyme inhibition. hit rate 1.2% among 290,000. recombinant PfM18AAP, H-Glu-NHMec fluorogenic cleavage. inhibition, % at 7.35 µM. AID 1822;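 active means inhibition above the campaign mean inhibition over all tested compounds plus 3 SD, cut at about 28% in these data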;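 further: 0% = plate median of test compound wells and 100% = 2 mM ZnCl2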
HKDC1 inh – inhibitors of human hexokinase HKDC1; recombinant HKDC1, G6PDH/diaphorase resazurin coupled fluorescence; inhibition, % at 20 µM; Q2TB90; hit rate 0.16% among 340,000;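 active means inhibition above about 35% when tested at 20 µM, limit read from the data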;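 further: plate controls were DMSO wells with enzyme for no effect and DMSO wells lacking enzyme for full effect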
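Assay system – recombinant HKDC1 (HK5) hexokinase enzyme, produced in-house · Input – HKDC1 at 5 µg/mL · Reagent – glucose plus 1 mM ATP as hexokinase substrates · Timing – 90 min reaction incubation at room temperature, dark · Measured by – G6PDH/diaphorase-coupled fluorescence, 1 mM NADP, 100 µM resazurin, 525/613 nm · Benchmarks – DMSO-enzyme wells negative, buffer-substituted wells positive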
UBC9 SUMO inh – SUMOylation inhibition | inhibition, % at 35 µM | HTRF SUMOylation assay, SAE1/SAE2 + UBC9, in vitro | hit rate 0.36% among 290,000; in the data active means inhibition above about 50%, passing the limit was not always enough
Target sequence (P63279 whole entry, looked up): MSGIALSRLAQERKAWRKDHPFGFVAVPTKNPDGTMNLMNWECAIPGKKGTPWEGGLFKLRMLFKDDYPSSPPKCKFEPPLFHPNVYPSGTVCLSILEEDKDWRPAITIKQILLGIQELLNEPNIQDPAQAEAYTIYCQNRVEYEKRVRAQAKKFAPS
APOBEC3A inh – inhibitors of human APOBEC3A DNA deaminase. hit rate 0.41% among 330,000. recombinant A3A, FAM/TAMRA ssDNA deamination fluorescence. AID 493011. P31941. inhibition, % at 20 µM;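 active means at least 40% inhibition at 20 µM here, with at most 30% in a related deaminase screen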;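 further: plate controls were A3A with DMSO for no effect and wells lacking A3A enzyme for full effect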
Active calls of the source: *.

What do the screens show for `O=C1N=C(N2C=CC(=C3C=CNC=C3)C=C2)/C(=C/N=NC(=O)c2ccccc2O)S1`?
PfGluPho inh: 4; APOBEC3G inh: 8; M18AAP inhibitor: 29*; HKDC1 inh: -4; APOBEC3A inh: 8

Results for O=C1[C@H](O)[C@@H](O)C(=O)N1Cc1ccccc1 ?
PfGluPho inh: -13; APOBEC3G inh: -4; M18AAP inhibitor: 2; HKDC1 inh: 3; UBC9 SUMO inh: 21; APOBEC3A inh: 2

What do the screens show for `NS(=O)(=O)c1ccc(NC(=S)NC(=O)C2CCCCC2)cc1`?
PfGluPho inh: 9; APOBEC3G inh: -3; M18AAP inhibitor: 9; HKDC1 inh: -4; UBC9 SUMO inh: 9; APOBEC3A inh: -1

Results for Cc1ccccc1-c1nc2cc(N)ccc2o1 ?
PfGluPho inh: 7; APOBEC3G inh: -8; M18AAP inhibitor: -1; HKDC1 inh: 6; UBC9 SUMO inh: 65*; APOBEC3A inh: -6

Results for CC(C)(C)C1CCC(OC(=O)CN2CCOCC2)CC1 (stereo not given) ?
PfGluPho inh: -11; APOBEC3G inh: -2; M18AAP inhibitor: -9; HKDC1 inh: 0; UBC9 SUMO inh: 10; APOBEC3A inh: 1

What do the screens show for `CC1CCc2c(sc3nc(CSc4ncn[nH]4)[nH]c(=O)c23)C1` (stereo not given)?
PfGluPho inh: -11; APOBEC3G inh: -4; M18AAP inhibitor: 56*; HKDC1 inh: -5; UBC9 SUMO inh: 1; APOBEC3A inh: -1

What do the screens show for `S=c1nccc(-c2cccs2)[nH]1`?
PfGluPho inh: 43; APOBEC3G inh: -4; M18AAP inhibitor: 29*; HKDC1 inh: 2; UBC9 SUMO inh: 9; APOBEC3A inh: -2

What do the screens show for `CC1=CC(=O)C(C(C)C)=CC1=NC(=O)c1ccc(C)cc1`?
PfGluPho inh: 93*; APOBEC3G inh: -8; M18AAP inhibitor: -9; HKDC1 inh: 9; UBC9 SUMO inh: -5; APOBEC3A inh: -5

What do the screens show for `Cc1cccn2c(=O)c3cc(C(=O)NC4CCCCCC4)sc3nc12`?
PfGluPho inh: -6; APOBEC3G inh: -10; M18AAP inhibitor: 3; HKDC1 inh: 1; UBC9 SUMO inh: 55*; APOBEC3A inh: -2

Results for COc1cccc(/C=N/NC(=S)Nc2cccc(C(=O)O)c2)c1O ?
PfGluPho inh: -59; APOBEC3G inh: -9; M18AAP inhibitor: 38*; HKDC1 inh: 0; UBC9 SUMO inh: 8; APOBEC3A inh: 2

Results for O=S(=O)(c1ccc2nc(-c3ccco3)c(-c3ccco3)nc2c1)N1CCOCC1 ?
PfGluPho inh: 54; APOBEC3G inh: 59; M18AAP inhibitor: 21; HKDC1 inh: 20; UBC9 SUMO inh: 84*; APOBEC3A inh: 77

What do the screens show for `CCOC(=O)c1c(-c2cc(OC)c(OC)c(OC)c2)csc1NC(=O)c1ccccc1`?
PfGluPho inh: 22

How did CCOc1ccccc1NC(=S)N1CCCCCC1 do in these assays?
PfGluPho inh: 14; APOBEC3G inh: -7; M18AAP inhibitor: 0; HKDC1 inh: -5; UBC9 SUMO inh: 4; APOBEC3A inh: -3

How did Cc1ccc(NS(=O)(=O)c2ccc3[nH]c(=O)[nH]c3c2)cc1 do in these assays?
PfGluPho inh: -10; APOBEC3G inh: 0; M18AAP inhibitor: -7; HKDC1 inh: 4; APOBEC3A inh: 0

What do the screens show for `Cc1nnc(NC(=O)c2cccc(S(=O)(=O)N3CCc4ccccc43)c2)s1`?
PfGluPho inh: -35; APOBEC3G inh: -9; M18AAP inhibitor: -11; HKDC1 inh: 9; UBC9 SUMO inh: -5; APOBEC3A inh: 3

How did Cc1ccc(C)c(NC(=O)/C(C#N)=C/c2cn(CC(=O)NCc3ccco3)c3ccccc23)c1 do in these assays?
PfGluPho inh: -1; APOBEC3G inh: -11; M18AAP inhibitor: 18; HKDC1 inh: -2; UBC9 SUMO inh: 54*; APOBEC3A inh: 3

Results for CCc1nnc(NC(=O)CSc2nc3[nH]ncc3c(=O)[nH]2)s1 ?
PfGluPho inh: -10; APOBEC3G inh: -6; M18AAP inhibitor: 31*; HKDC1 inh: -9; UBC9 SUMO inh: 6; APOBEC3A inh: -2

Results for Cn1nc(-c2ccc(Cl)cc2)c2cc(C(=O)NCCCN3CCOCC3)sc21 ?
PfGluPho inh: 20; APOBEC3G inh: -6; M18AAP inhibitor: 7; HKDC1 inh: -3; UBC9 SUMO inh: 18; APOBEC3A inh: 1

How did O=C(CCC1CCCN(c2ncccn2)C1)NCc1ccccc1F (stereo not given) do in these assays?
PfGluPho inh: -11; APOBEC3G inh: -6; M18AAP inhibitor: 32*; HKDC1 inh: -2; UBC9 SUMO inh: 35; APOBEC3A inh: -2

What do the screens show for `COc1ccc(S(=O)(=O)N2CCC(O)(c3ccc4c(c3)OCO4)CC2)cc1`?
PfGluPho inh: -17; APOBEC3G inh: -4; M18AAP inhibitor: -12; HKDC1 inh: 2; UBC9 SUMO inh: -8; APOBEC3A inh: -4

How did O=C(CCn1c(=S)[nH]c2ccccc2c1=O)Nc1ccc(F)cc1 do in these assays?
PfGluPho inh: -5; APOBEC3G inh: -6; M18AAP inhibitor: 13; HKDC1 inh: 5; UBC9 SUMO inh: 12; APOBEC3A inh: -6

What do the screens show for `O=C(CC1Sc2ccccc2NC1=O)NNc1cccc(Cl)c1Cl` (stereo not given)?
PfGluPho inh: -6; HKDC1 inh: 2

How did Cc1ccc(CN(Cc2cc3cc4c(cc3[nH]c2=O)OCCO4)Cc2nnnn2Cc2ccco2)cc1 do in these assays?
PfGluPho inh: 29; APOBEC3G inh: 16; M18AAP inhibitor: 30*; HKDC1 inh: 22; UBC9 SUMO inh: 32; APOBEC3A inh: 34

How did Cc1nn(C)cc1C(=O)NNC(=S)Nc1ccccc1 do in these assays?
PfGluPho inh: -14; APOBEC3G inh: 1; M18AAP inhibitor: 14; HKDC1 inh: -5; UBC9 SUMO inh: -7; APOBEC3A inh: 0

Results for Cc1ccc(NC(=O)Nc2nnc(-c3ccncc3)s2)cc1C ?
PfGluPho inh: 3; APOBEC3G inh: -7; M18AAP inhibitor: 4; HKDC1 inh: 11; UBC9 SUMO inh: 73*; APOBEC3A inh: -1

Results for c1cncc(-c2noc(-c3ccco3)n2)c1 ?
PfGluPho inh: -15; APOBEC3G inh: 0; M18AAP inhibitor: 2; HKDC1 inh: -2; UBC9 SUMO inh: 23; APOBEC3A inh: 1

How did CCOC(=O)c1sc2nc3c(SCC(=O)O)cc(C(=O)c4ccccc4O)cn3c(=O)c2c1C do in these assays?
PfGluPho inh: 19; APOBEC3G inh: 38; M18AAP inhibitor: -8; HKDC1 inh: 6; UBC9 SUMO inh: 76*; APOBEC3A inh: 6

How did COCCNC(=O)CSc1nnc2c(Cl)cc(Cl)cn12 do in these assays?
PfGluPho inh: -3; APOBEC3G inh: -1; M18AAP inhibitor: 0; HKDC1 inh: -7; UBC9 SUMO inh: 6; APOBEC3A inh: -1

High-throughput results (PubChem BioAssay)
